Results on five molecules are retold here after publication PMC9237996 (Toxicological Sciences, 2022).

Structures are written as SMILES. Read-outs that look alike come from different tables or passages of the source.

In data set [1] the target is bile salt export pump (BSEP) (Homo sapiens, UniProt O95342). Description: BSEP membrane vesicle taurocholate transport inhibition. It is filed as biochemical. The essentials:
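ATP-dependent taurocholate uptake into membrane vesicles carrying human BSEP. Transport inhibition was measured across several taurocholate concentrations crossed with several test-compound concentrations. Data were fit with Michaelis-Menten kinetics to give the Ki and the inhibition type. These values were then used as inputs to DILIsym v6A.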

Data set [2] relates to HepG2 cells. The data set is described as follows: Seahorse oxygen consumption rate. The class given is cell-based. The following applies: DILIsym input parameter. The method in brief: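 Oxygen consumption rate was measured in HepG2 cells after 24 h incubation with the test compound. It was related to intracellular compound concentration, measured by LC/MS/MS on a parallel culture with lysate values corrected for lysate and cell volume. Three independent studies were run on HepG2 cells, each in triplicate. The data were translated into DILIsym v6A mitochondrial-dysfunction parameters (ETC inhibition, uncoupling).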

For data set [3], the system named is HepG2 cells. Description: ROS formation by dihydroethidium. It is filed as cell-based. The following applies: for RNS/ROS production rate constant 1: DILIsym input parameter, oxidative stress. The method in brief:
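HepG2 cells were exposed to a range of test-compound concentrations for 6 or 24 h, and ROS formation was read by dihydroethidium fluorescence. Three independent studies were run, each in triplicate. Intracellular compound level came from LC/MS/MS of cell lysate from a parallel culture, corrected for lysate and cell volume. DILIsym oxidative-stress parameters were fit by simulating the data under a steady-state in vitro dosing scheme.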

For data set [4] the following is noted: 12 weeks, clinical data, cited from earlier work.

Sequence of bile salt export pump (BSEP) (O95342 whole entry): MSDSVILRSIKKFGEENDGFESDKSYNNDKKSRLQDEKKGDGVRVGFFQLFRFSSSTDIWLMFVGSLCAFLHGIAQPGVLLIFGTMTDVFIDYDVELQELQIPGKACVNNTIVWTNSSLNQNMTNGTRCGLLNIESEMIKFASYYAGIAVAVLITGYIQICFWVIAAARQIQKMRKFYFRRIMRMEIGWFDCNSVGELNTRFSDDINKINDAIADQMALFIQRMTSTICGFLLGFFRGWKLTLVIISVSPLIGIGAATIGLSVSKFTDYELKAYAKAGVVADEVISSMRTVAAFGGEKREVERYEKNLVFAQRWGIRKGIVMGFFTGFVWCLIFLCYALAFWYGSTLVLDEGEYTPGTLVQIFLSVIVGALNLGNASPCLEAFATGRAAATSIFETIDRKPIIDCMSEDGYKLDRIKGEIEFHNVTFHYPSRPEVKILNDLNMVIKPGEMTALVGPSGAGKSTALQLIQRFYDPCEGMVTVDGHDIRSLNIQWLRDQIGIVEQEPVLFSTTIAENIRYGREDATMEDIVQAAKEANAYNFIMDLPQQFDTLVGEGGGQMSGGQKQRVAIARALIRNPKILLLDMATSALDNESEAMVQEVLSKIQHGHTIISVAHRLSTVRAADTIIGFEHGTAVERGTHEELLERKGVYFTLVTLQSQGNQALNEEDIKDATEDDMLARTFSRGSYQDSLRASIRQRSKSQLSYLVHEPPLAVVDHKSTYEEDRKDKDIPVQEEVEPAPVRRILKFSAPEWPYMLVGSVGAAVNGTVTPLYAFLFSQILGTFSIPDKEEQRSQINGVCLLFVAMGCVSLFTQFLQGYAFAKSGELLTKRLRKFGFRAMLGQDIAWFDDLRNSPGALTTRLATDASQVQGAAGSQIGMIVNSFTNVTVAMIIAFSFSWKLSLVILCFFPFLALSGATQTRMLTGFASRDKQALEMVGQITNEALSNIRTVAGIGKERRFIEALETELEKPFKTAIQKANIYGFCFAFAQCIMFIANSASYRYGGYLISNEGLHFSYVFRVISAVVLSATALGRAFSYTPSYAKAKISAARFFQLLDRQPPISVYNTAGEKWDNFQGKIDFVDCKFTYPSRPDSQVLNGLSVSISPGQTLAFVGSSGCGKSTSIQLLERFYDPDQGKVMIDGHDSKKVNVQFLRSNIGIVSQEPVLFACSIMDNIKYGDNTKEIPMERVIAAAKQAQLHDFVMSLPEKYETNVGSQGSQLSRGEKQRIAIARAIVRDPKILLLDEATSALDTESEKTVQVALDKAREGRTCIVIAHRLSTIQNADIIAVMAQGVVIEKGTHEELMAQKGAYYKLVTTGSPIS

As a reminder, the Ki is the dissociation constant of the complex between target and ligand, obtained from inhibition or displacement. As to `C[C@@H]1[C@H](c2c(F)ccc(F)c2F)C[C@H](NC(=O)c2cnc3c(c2)C[C@@]2(C3)C(=O)Nc3ncccc32)C(=O)N1CC(F)(F)F` [Atogepant, atogepant], in data set [1], the “BSEP inhibition alpha value” was 0.64 Dimensionless and the Ki was 144 µM. Also, in the data set with HepG2 cells [2] (mitochondrial dysfunction), the “Coefficient for ETC Inhibition 3” value stood at 0.1 µM, the “Coefficient for ETC inhibition 1” value was 38 170 µM, the “Max inhibitory effect for ETC inhibition 3” value (shortened to “Max inhibitory effect”) amounted to 0.2 Dimensionless and the “Uncoupler 1 effect Hill” value is on record as “No effect”. Also, in the data set on HepG2 cells [2] (mitochondrial dysfunction), the “Uncoupler 1 effect Km” value was “No effect” and the “Uncoupler 1 effect Vmax” value was “No effect”. The “RNS/ROS production rate constant 1” value in the data set with HepG2 cells [3] turned out to be 0.0947 M⁻¹ s⁻¹.
For the molecule `N[C@@H]1c2cccnc2[C@H](OC(=O)N2CCC(n3c(=O)[nH]c4ncccc43)CC2)CC[C@H]1c1cccc(F)c1F` [Rimegepant, rimegepant], in data set [1], the “BSEP inhibition alpha value” is “Competitive”, the Ki is 27.2 µM and the “mode of inhibition for BSEP” value is recorded as “competitive”. Further, in the data set on HepG2 cells [2] (mitochondrial dysfunction), the “Coefficient for ETC Inhibition 3” value was 1.89 µM, the “Coefficient for ETC inhibition 1” value came out at 3470 µM, the “Max inhibitory effect” value is 0.45 Dimensionless and the “Uncoupler 1 effect Hill” value was “No effect”. Moreover, in the data set with HepG2 cells [2] (mitochondrial dysfunction), the “Uncoupler 1 effect Km” value is reported as “No effect” and the “Uncoupler 1 effect Vmax” value is “No effect”. The “RNS/ROS production rate constant 1” value with HepG2 cells [3] is 0.0972 M⁻¹ s⁻¹.
With `O=C(N[C@@H]1CC[C@@H](c2cccc(F)c2F)CN(CC(F)(F)F)C1=O)N1CCC(n2c(=O)[nH]c3ncccc32)CC1` [Telcagepant, telcagepant], the Ki in data set [1] amounted to 19 µM. The “mode of inhibition for BSEP” value in data set [1] is reported as “mixed”. For the same molecule, the “BSEP inhibition alpha value” in data set [1] (Telcagepant—High parameter set) and in data set [1] (Telcagepant—Low parameter set) was 4.32 Dimensionless throughout. Further, the “Uncoupler 1 effect Hill” value with HepG2 cells [2] (Telcagepant—High parameter set) and in the data set on HepG2 cells [2] (Telcagepant—Low parameter set) was “No effect” in each case. The “Uncoupler 1 effect Km” value in the data set on HepG2 cells [2] (Telcagepant—High parameter set) and with HepG2 cells [2] (Telcagepant—Low parameter set) was “No effect” throughout. Moreover, the “Uncoupler 1 effect Vmax” value with HepG2 cells [2] (Telcagepant—High parameter set) and in the data set on HepG2 cells [2] (Telcagepant—Low parameter set) was “No effect” in each case. Moreover, the “RNS/ROS production rate constant 1” value in the data set on HepG2 cells [3] (Telcagepant—High parameter set) and in the data set on HepG2 cells [3] (Telcagepant—Low parameter set) was 0.0972 M⁻¹ s⁻¹ each time. For the same molecule, the “Observed ALT > 3X ULN in Clinic” value is listed as 1.9% (5/263) in data set [4] (140 mg BID) and 3.2% (8/265) in data set [4] (280 mg BID).
On to `C[C@@H]1[C@H](c2ccccc2)C[C@H](NC(=O)c2cnc3c(c2)C[C@@]2(C3)C(=O)Nc3ncccc32)C(=O)N1CC(F)(F)F` [Ubrogepant, ubrogepant], for which, in data set [1], the “BSEP inhibition alpha value” is recorded as “No inhibition” and the “mode of inhibition for BSEP” value was “mixed”. Also, in the data set on HepG2 cells [2] (mitochondrial dysfunction), the “Max inhibitory effect” value is listed as 0.4 Dimensionless, the “Uncoupler 1 effect Hill” value turned out to be 4.3 Dimensionless and the “Uncoupler 1 effect Vmax” value came to 22.5 Dimensionless. Also, in the data set with HepG2 cells [3], the “RNS/ROS production rate constant 1” value came to 0.0458 M⁻¹ s⁻¹.
Regarding `Cc1cc(C[C@@H](NC(=O)N2CCC(c3cc4ccccc4[nH]c3=O)CC2)C(=O)N2CCN(C3CCN(C)CC3)CC2)cc2cn[nH]c12` [Zavegepant, zavegepant], in data set [1], the “BSEP inhibition alpha value” came out at 1.368 Dimensionless, the Ki was greater than 340 µM and the “mode of inhibition for BSEP” value is on record as “mixed”. Besides, in the data set with HepG2 cells [2] (mitochondrial dysfunction), the “Coefficient for ETC Inhibition 3” value turned out to be 2 µM, the “Coefficient for ETC inhibition 1” value is 1600 µM and the “Max inhibitory effect” value amounted to 1.5 Dimensionless. For the same molecule, in the data set with HepG2 cells [3], the “RNS/ROS production rate constant 1” value is on record as “No ROS production”. In addition, in the data set on HepG2 cells [3] (qualitative, DHE staining, HepG2, 24-h incubation), the “Oxidative stress / increase in ROS in vitro” value is given as “did not cause an increase in ROS”.
